Measured values: ChEMBL document CHEMBL6121061, “Metabolomics-Guided Discovery of Bipolarolides H-O, New Ophiobolin-Type Sesterterpenes with Antibacterial Activity from the Marine-Derived Fungus Uzbekistanica storfjordensis sp. nov” (2025)
Converted amounts (≈) assume the structure as drawn. The source made the active and inactive calls. The rule behind the calls is not given here.

Assays:
Staphylococcus aureus = assay: Antibacterial activity against Staphylococcus aureus ATCC 25923 assessed as inhibition of bacterial growth at 100 uM by broth microdilution method; assay type: functional, organism-based
Summary of the method: (§1)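 Broth microdilution per EUCAST, run in duplicate, for two independent experiments. Pure compounds came from 10 mM stocks in 20% DMSO, diluted with water, and were tested at a final 100 μM for growth inhibition. Controls were gentamycin at 0.03–32 μg/mL (positive) and 0.25% DMSO with growth medium (negative).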

Streptococcus agalactiae [1] = assay: Antibacterial activity against Streptococcus agalactiae ATCC 12386 by broth microdilution method; assay type: functional
Summary of the method: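 MIC was found by EUCAST broth microdilution in duplicate over 12.5–125 μM, using compounds from 10 mM stocks in 20% DMSO diluted in water. OD600 was plotted as a concentration-effect curve, and MIC was taken as the concentration giving an OD600 of 0.05. Gentamycin at 0.03–32 μg/mL served as the positive control.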

Enterococcus faecalis = assay: Antibacterial activity against Enterococcus faecalis ATCC 29122 assessed as inhibition of bacterial growth at 100 uM by broth microdilution method; assay type: functional, organism-based; summary of the method: as §1
Escherichia coli = assay: Antibacterial activity against Escherichia coli ATCC 25922 assessed as inhibition of bacterial growth at 100 uM by broth microdilution method; assay type: functional, organism-based; summary of the method: as §1
Pseudomonas aeruginosa = assay: Antibacterial activity against Pseudomonas aeruginosa ATCC 27853 assessed as inhibition of bacterial growth at 100 uM by broth microdilution method; assay type: functional, organism-based; summary of the method: as §1
Streptococcus agalactiae [2] = assay: Antibacterial activity against Streptococcus agalactiae ATCC 12386 assessed as inhibition of bacterial growth at 100 uM by broth microdilution method; assay type: functional, organism-based; summary of the method: as §1
Streptococcus agalactiae [3] = assay: Antibacterial activity against Streptococcus agalactiae ATCC 12386 assessed as inhibition of bacterial growth at 100 uM by broth microdilution method

SMILES	Activity (Staphylococcus aureus)	Activity (Streptococcus agalactiae [1])	Activity (Enterococcus faecalis)	Activity (Escherichia coli)	Activity (Pseudomonas aeruginosa)	MIC (Streptococcus agalactiae [1]) [µM]	Activity (Streptococcus agalactiae [2])	Activity (Streptococcus agalactiae [3])
CC(CCC[C@H](C)[C@H]1CC[C@]2(C)C[C@H]3C4=C(CC[C@@H]12)C(=O)N(CCO)[C@@H]4C[C@@]3(C)O)C(=O)O (stereo partly specified)	inactive	inactive	inactive	inactive	inactive			
CC(C)=CCC[C@H](C)[C@H]1CC[C@]2(C)C[C@H]3C4=C(CC[C@@H]12)C(=O)N(CCO)[C@@H]4C[C@@]3(C)O	inactive		inactive	inactive	inactive	64 (≈ 27.5 µg/mL)	Active	
CC(C)=CCC[C@H](C)[C@H]1CC[C@]2(C)C[C@H]3[C@@H]4[C@H](CC[C@@H]12)C(=O)N1CCOC41C[C@@]3(C)O (stereo partly specified)	inactive	inactive	inactive	inactive	inactive			
CC(CO)CCC[C@H](C)[C@H]1CC[C@]2(C)C[C@H]3C4=C(CC[C@@H]12)C(=O)N(CCO)[C@@H]4C[C@@]3(C)O (stereo partly specified)	inactive	inactive	inactive	inactive	inactive			
C/C(=C\CC[C@H](C)[C@H]1CC[C@]2(C)C[C@H]3C4=C(CC[C@@H]12)C(=O)N(CCO)[C@@H]4C[C@@]3(C)O)C(=O)O	inactive	inactive	inactive	inactive	inactive			
C/C(=C\CC[C@H](C)[C@H]1CC[C@]2(C)C[C@H]3C4=C(CC[C@@H]12)C(=O)N(CCO)[C@@H]4C[C@@]3(C)O)CO	inactive	inactive	inactive	inactive	inactive			
CC(CCC[C@H](C)[C@H]1CC[C@]2(C)C[C@H]3C4=C(CC[C@@H]12)C(=O)N(CCO)[C@@H]4C[C@@]3(C)O)COC=O (stereo partly specified)	inactive		inactive	inactive	inactive	86 (≈ 40.9 µg/mL)	Active	Active
CC(C)=C/C=C\[C@H](C)[C@H]1CC[C@]2(C)C[C@H]3C4=C(CC[C@@H]12)C(=O)N(CCO)[C@@H]4C[C@@]3(C)O	inactive		inactive	inactive	inactive	66 (≈ 28.2 µg/mL)	Active	Active
CNC(C)[C@@H]1CC[C@@H](N)[C@@H](O[C@H]2[C@H](O)[C@@H](O[C@H]3OC[C@](C)(O)[C@H](NC)[C@H]3O)[C@H](N)C[C@@H]2N)O1.CN[C@@H]1[C@@H](O)[C@@H](O[C@@H]2[C@@H](O)[C@H](O[C@H]3O[C@H](C(C)N)CC[C@H]3N)[C@@H](N)C[C@H]2N)OC[C@]1(C)O.CN[C@@H]1[C@@H](O)[C@@H](O[C@@H]2[C@@H](O)[C@H](O[C@H]3O[C@H](CN)CC[C@H]3N)[C@@H](N)C[C@H]2N)OC[C@]1(C)O (stereo partly specified)						3		
